Data set [1] relates to CCRF-CEM. Put plainly: Ability to bound CEM cell measured as competition for displacement of radiolabeled Thymopentin from the receptor. The class given is functional, Homo sapiens. The essentials: (§1)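 CEM cells at 5×10^6 cells/0.1 mL binding buffer, given unlabeled peptide over 10^-6 to 10^-3 M plus radiolabeled thymopentin (548 000 cpm), 30 min at 25 °C. Diluted with ice-cold buffer, washed twice by centrifugation, bound counts by scintillation. Efficacy = (total thymopentin binding − counts after competition)/(reduction by authentic thymopentin); mean ± SEM over repeated trials.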

The species entered for a further data set is Mus musculus. Put plainly: The plasma half life of compound was determined on heparin prepared by mouse plasma; Not degraded. The class given is ADME. The essentials:
(§2)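 Half-life in heparinized mouse plasma: peptide incubated for variable times, then parent decrease and degradation products resolved and quantified by HPLC absorbance.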

The nature of data set [2]: The plasma half life of compound was determined on heparin prepared by human plasma; Not degraded. The following applies: in vivo.
Data set [3] relates to CCRF-CEM. The experiment in a line: Binding efficacy expressed as counts remaining after competition was subtracted from total of Thymopentin and divided by the counts reduced by authentic Thymopentin. The class given is functional, Homo sapiens. The essentials: as §1
The nature of data set [4]: The plasma half life of compound was determined on heparin prepared by human plasma.
Data set [5] is described as follows: The plasma half life of compound was determined on EDTA prepared by mouse plasma. The class given is ADME. An outline of the steps:
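Peptide incubated in EDTA-treated mouse plasma for variable times. Loss of parent and appearance of degradation products quantified by HPLC with absorbance detection; half-life in min.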

Data set [6] is described as follows: The plasma half life of compound was determined on heparin prepared by mouse plasma. The class given is ADME. The essentials: as §2

In general, half-life refers to how long it takes for the measured level to halve.

SMILES strings stand for the structures.

Consider `CC(C)[C@H](CC(=O)[C@H](CC(=O)O)NC(=O)[C@H](CCCCN)N(C)C(=O)[C@@H](N)CCCN=C(N)N)C(=O)N[C@@H](Cc1ccccc1)C(=O)O`, for which, in the data set with CCRF-CEM [1], the Binding competition was 2820 mean counts. The T1/2 entry (in the data set filed under Mus musculus; in data set [2]) was “Not degraded” each time. The same molecule displayed a Binding with CCRF-CEM [3] of 13%.
In the data set on CCRF-CEM [1], `CCCC[C@H](NC(=O)[C@@H](N)CCCN=C(N)N)C(=O)N[C@@H](CC(=O)O)C(=O)C[C@H](C(=O)N[C@@H](Cc1ccccc1)C(=O)O)C(C)C` (stereo in doubt; 3b-B) showed a Binding competition of 1447 mean counts. Besides, the Binding in the data set with CCRF-CEM [3] was found to be 85%.
The like results for `C[C@H](CC(=O)[C@H](CC(=O)O)NC(=O)[C@H](CCCCN)NC(=O)[C@@H](N)CCCN=C(N)N)C(=O)N[C@@H](Cc1ccccc1)C(=O)O` (stereo in doubt; 3e-A) were, in that order, 2172 mean counts and 47%.
Turning to `CCCC[C@H](NC(=O)[C@@H](N)CCCN=C(N)N)C(=O)N[C@@H](CC(=O)O)C(=O)C[C@H](C(=O)N[C@@H](Cc1ccccc1)C(=O)O)C(C)C` (stereo in doubt; 3b-A), the Binding competition in the data set with CCRF-CEM [1] came to 1232 mean counts. In addition, the Binding in the data set on CCRF-CEM [3] was found to be 96%.
The like results for `CC(C)[C@H](CC(=O)[C@H](CC(=O)O)NC(=O)[C@@H]1CCCN1C(=O)[C@H](N)CCCN=C(N)N)C(=O)N[C@@H](Cc1ccccc1)C(=O)O` were, in that order, 1686 mean counts and 72%.
For `CCCC[C@H](CC(=O)[C@@H](N)CCCN=C(N)N)C(=O)N[C@@H](CC(=O)O)C(=O)N[C@H](C(=O)N[C@@H](Cc1ccccc1)C(=O)O)C(C)C` (stereo in doubt; 2a-D), the Binding competition in the data set on CCRF-CEM [1] was found to be 2333 mean counts. The molecule also had a Binding in the data set on CCRF-CEM [3] of 39%.
The like results for `CCCC[C@H](CC(=O)[C@@H](N)CCCN=C(N)N)C(=O)N[C@@H](CC(=O)O)C(=O)N[C@H](C(=O)N[C@@H](Cc1ccccc1)C(=O)O)C(C)C` (stereo in doubt; 2a-C) were, in that order, 2687 mean counts and 20%.
The like results for `CCCC[C@H](CC(=O)[C@@H](N)CCCN=C(N)N)C(=O)N[C@@H](CC(=O)O)C(=O)N[C@@H](C(=O)N[C@@H](Cc1ccccc1)C(=O)O)C(C)C` were, in that order, 1713 mean counts and 71%.
In the data set with CCRF-CEM [1], `C[C@H](CC(=O)[C@H](CC(=O)O)NC(=O)[C@H](CCCCN)NC(=O)[C@@H](N)CCCN=C(N)N)C(=O)N[C@@H](Cc1ccccc1)C(=O)O` (stereo in doubt; 3e-B) returned a Binding competition of 2606 mean counts. For the same molecule, the Binding with CCRF-CEM [3] was found to be 24%.
Molecule `CC(C)[C@H](CC(=O)[C@H](CC(=O)O)NC(=O)[C@@H]1CCCN1C(=O)[C@H](N)CCCN=C(N)N)C(=O)N[C@@H](Cc1ccccc1)C(N)=O` registered a Binding competition in the data set on CCRF-CEM [1] of 2692 mean counts. This molecule also displayed a Binding in the data set with CCRF-CEM [3] of 20%.
As to `CC(C)[C@H](CC(=O)[C@H](CC(=O)O)NC(=O)[C@H](CCCCN)NC(=O)[C@@H](N)CCCN=C(N)N)C(=O)N[C@@H](Cc1ccccc1)C(=O)O` (stereo in doubt; 3a-B), the Binding competition in the data set with CCRF-CEM [1] worked out at 1091 mean counts. For the same molecule, the Binding in the data set with CCRF-CEM [3] was 103%.
As to `CCCC[C@H](CC(=O)[C@@H](N)CCCN=C(N)N)C(=O)N[C@@H](CC(=O)O)C(=O)N[C@H](C(=O)N[C@@H](Cc1ccccc1)C(=O)O)C(C)C` (stereo in doubt; 2a-A), the Binding competition in the data set on CCRF-CEM [1] is on record as 2222 mean counts. This molecule also yielded a half-life in data set [4] of 12.5 min. Further, the Binding in the data set with CCRF-CEM [3] is 44%.
Take `CCCC[C@H](CC(=O)[C@@H](N)CCCN=C(N)N)C(=O)N[C@@H](CC(=O)O)C(=O)N[C@H](C(=O)N[C@@H](Cc1ccccc1)C(=O)O)C(C)C` (stereo in doubt; 2a-B): the Binding competition with CCRF-CEM [1] is recorded as 2176 mean counts. In addition, the Binding in the data set with CCRF-CEM [3] came out at 47%.
On to `CCCC[C@H](CC(=O)[C@@H](N)CCCN=C(N)N)C(=O)N[C@@H](CC(=O)O)C(=O)N[C@H](C(=O)N[C@@H](Cc1ccccc1)C(N)=O)C(C)C` (stereo in doubt; 2b-A), for which, in the data set on CCRF-CEM [1], the Binding competition was 3627 mean counts.
`CCCC[C@H](CC(=O)[C@@H](N)CCCN=C(N)N)C(=O)N[C@@H](CC(=O)O)C(=O)N[C@H](C(=O)N[C@@H](Cc1ccccc1)C(N)=O)C(C)C` (stereo in doubt; 2b-B) had a Binding competition with CCRF-CEM [1] of 3648 mean counts. This molecule also displayed a Binding in the data set on CCRF-CEM [3] of 0%.
Regarding `CC(C)[C@H](CC(=O)[C@H](CC(=O)O)NC(=O)[C@H](CCCCN)NC(=O)[C@@H](N)CCCN=C(N)N)C(=O)N[C@@H](Cc1ccccc1)C(=O)O` (stereo in doubt; 3a-A), the Binding competition in the data set on CCRF-CEM [1] is recorded as 844 mean counts. Moreover, the half-life was found to be 2.7 min in data set [4], 5.8 min in data set [5] and 2.4 min in data set [6]. The molecule further displayed a Binding in the data set on CCRF-CEM [3] of 115%.

For the origin of these results see ChEMBL document CHEMBL1130099, “Stabilized analogs of thymopentin. 2. 1,2- and 3,4-ketomethylene pseudopeptides” (J Med Chem, 1997).
